Hits are enriched below; roughly 1% of the tested compounds scored in any of these assays.
RAD54 inh = blocks human RAD54 Holliday junction branch migration. FAM/BHQ fluorescence. inhibition, % at 10.4 µM. 360,000 compounds, 0.14% hits. AID 602329;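 active means mean normalized replicate activity at least 40 and at least half of replicates scoring 40 or more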;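 further: 0% = median of neutral control wells and 100% = median of positive control wells; inhibitors cause a drop in the FAM fluorescence signal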
CAL PDZ FP-1 = inhibitors of human CAL PDZ peptide binding. AID 504414. inhibition, % at 20 µM. 330,000 compounds, 0.02% hits. Q9HD26. purified CAL PDZ, TMR-peptide fluorescence polarization, 1 h;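 active means highest replicate inhibition of at least 40%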;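 further: plate controls were DMSO neutral control wells for no effect and unlabeled competitor peptide control wells for full effect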
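Control set: unlabelled peptide and DMSO controls / Material: purified CerCALP PDZ construct / Timing: 1 h incubation at room temperature before polarization reading / Doses: 20 µM, one dose / Detection: fluorescence polarization (mP)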
CAL PDZ FP-2 = CAL PDZ (human) peptide binding inhibition; purified CAL PDZ, TMR-peptide fluorescence polarization, 1 h; 300,000 compounds, 0.92% hits; inhibition, % at 24.9 µM;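 active means mean inhibition of at least 30% with at least half of replicates also reaching 30%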;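 further: 0% = DMSO neutral control and 100% = excess unlabeled competitor peptide PRC23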
PDI turbidity = PDI (human) enzyme inhibition; P07237; 350,000 compounds, 0.052% hits; PDI insulin aggregation turbidity, A650, 90 min; inhibition, % at 10 µM;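 active means mean inhibition across replicates of 30% or more, whatever share of single replicates reach that level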
RAD52 inh = blocks human RAD52 DNA annealing. recombinant RAD52 DNA annealing, FRET fluorescence. P43351. 360,000 compounds, 0.46% hits. inhibition, % at 18.7 µM. AID 651710;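 active means every replicate showing at least 50% inhibition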
ERp5 block = blocks human ERp5 reductase activity on insulin | Q15084 | ERp5 insulin aggregation, absorbance 650 nm, 90 min | inhibition, % at 9.99 µM | 350,000 compounds, 0.05% hits;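 active means mean replicate inhibition above about 25%, with every replicate also reaching it, limit read from the data, passing the limit was not always enough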
Target sequence (Q15084 whole entry, looked up): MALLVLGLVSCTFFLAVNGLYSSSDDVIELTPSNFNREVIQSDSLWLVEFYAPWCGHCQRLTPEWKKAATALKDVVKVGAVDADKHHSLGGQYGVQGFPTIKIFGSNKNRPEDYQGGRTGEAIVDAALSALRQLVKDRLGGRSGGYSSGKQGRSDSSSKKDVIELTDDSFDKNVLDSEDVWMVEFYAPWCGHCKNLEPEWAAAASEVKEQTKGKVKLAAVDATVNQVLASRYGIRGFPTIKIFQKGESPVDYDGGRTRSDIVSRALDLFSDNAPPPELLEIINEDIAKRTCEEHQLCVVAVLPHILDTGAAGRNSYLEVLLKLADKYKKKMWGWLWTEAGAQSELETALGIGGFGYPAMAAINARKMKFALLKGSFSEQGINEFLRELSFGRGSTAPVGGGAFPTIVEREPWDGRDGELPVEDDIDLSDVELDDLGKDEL
* hit, by the source's call; i = inactive; nt = no result given; + = active, no number; ! = not confirmed by another sample.

SMILES	RAD54 inh	CAL PDZ FP-1	CAL PDZ FP-2	PDI turbidity	RAD52 inh	ERp5 block
Cc1noc(C)c1NC(=O)Nc1ccc2c(c1)C(=O)N([C@H](C)CO)C[C@H](C)[C@@H](CN(C)C(=O)CCCN(C)C)OCCCC[C@@H](C)O2	7	nt	nt	nt	3	6
COc1ccc(Nc2nc(N3CCN(C)CC3)nc3ccccc23)c(OC)c1	nt	2	53*	-5	48	5
COc1cc2c(c(O)c1OC)C1Cc3ccc(OC)c(OC)c3CN1CC2 (centres undefined)	15	nt	nt	nt	7	-4
COc1ccc(NS(=O)(=O)c2ccc3oc(=O)ccc3c2)cc1	-4	nt	-5	-4	-11	4
CCN(CC)c1ccc2c(-c3ccc(S(=O)(=O)O)cc3S(=O)(=O)[O-])c3ccc(=[N+](CC)CC)cc-3oc2c1	-366	171*	+	1	i	-3
COc1ccc(S(=O)(=O)N(C)C[C@@H]2Oc3c(NS(=O)(=O)c4ccc(C)cc4)cccc3C(=O)N([C@H](C)CO)C[C@@H]2C)cc1	14	nt	nt	nt	-20	-4
COc1ccc2ccccc2c1/C=N/O	8	-1	36*	4	nt	nt
C[C@@H]1CN([C@@H](C)CO)C(=O)c2cc(NC(=O)C3CCCCC3)ccc2O[C@H]1CN(C)S(=O)(=O)c1ccc(Cl)cc1	1	nt	nt	nt	6	2
CC(Oc1ccccc1)C(=O)Nc1cccc(NC(=O)c2ccco2)c1 (centres undefined)	nt	nt	118*	-7	0	-4
C[C@@H]1CN([C@@H](C)CO)C(=O)CCCn2nncc2CO[C@H]1CN(C)C(=O)Nc1ccc(N2CCN(C)CC2)cc1	6	nt	nt	nt	58*!	-1
O=C(CCCSc1nnnn1-c1cccc2ccccc12)c1ccc(F)cc1	-1	nt	46*	15	nt	nt
NC(=O)CC(NC(=O)Cc1cccc2ccccc12)c1ccc(NCc2ccccn2)c([N+](=O)[O-])c1 (centres undefined)	1	0	32*	-1	7	3
N#Cc1ccc(-c2ccc(C3[C@H]4CNC[C@@H]3N4S(=O)(=O)c3ccc(-c4ccccc4)cc3)cc2)cc1 (some centres undefined)	nt	nt	nt	nt	82*	5
O=S(=O)(NCC[C@@H]1CC[C@H](NS(=O)(=O)c2ccccc2Cl)[C@H](CO)O1)c1ccc(Cl)cc1	-3	nt	nt	nt	-3	9
O=C(C1CCC1)N1CCCCN2[C@H](C1)[C@H](c1ccc(C#CC3CCCC3)cc1)[C@@H]2CO	-8	nt	nt	nt	12	6
C[C@@H]1CN([C@H](C)CO)C(=O)c2cc(NC(=O)Nc3ccccc3)ccc2O[C@@H](C)CCCCO[C@@H]1CN(C)S(=O)(=O)c1cccs1	-3	nt	nt	nt	-4	4
O=C(c1nc2ccc(Cl)cn2c1CN1CCC(CO)CC1)N1CCc2ccccc2C1	-6	0	38*	-1	-23	0
OC(CN1CCOCC1)Cn1c2ccccc2c2ccccc21 (centres undefined)	9	-6	0	2	-1	2
O=C(N/N=C1/CC2C=CCC12)c1cccs1 (centres undefined)	1	-1	42*	3	-6	0
Cc1cc(OCC(=O)N(Cc2ccco2)c2c(N)n(Cc3ccccc3)c(=O)[nH]c2=O)ccc1Cl	-2	0	74*	-7	-34	-2
COc1ccc2c3c(n(C)c2c1)[C@@H](CO)NCC31CN(CC2CCOCC2)C1	nt	nt	nt	nt	75*	-7
CC(=O)c1cccc(NC(=O)CCNC(=O)c2cccc(C)c2)c1	-3	-1	71*	0	9	2
C[C@H]1CN([C@@H](C)CO)S(=O)(=O)c2ccc(C#CC3CCCC3)cc2O[C@@H]1CN(C)Cc1cccnc1	-1	nt	nt	nt	5	1
NS(=O)(=O)c1ccc(CNC(=O)/C=C/c2cccc(Cl)c2)cc1	2	0	13	-7	nt	nt
COc1ccc(-c2cn(CC[C@H]3CC[C@@H](NS(=O)(=O)c4ccccc4C)[C@@H](CO)O3)nn2)cc1	0	nt	nt	nt	-13	0
SMILES	RAD54 inh	CAL PDZ FP-1	CAL PDZ FP-2	PDI turbidity	RAD52 inh	ERp5 block
COc1ccccc1C#Cc1ccc2c(c1)[C@H]1[C@H](CCN1C(=O)c1ccncc1)[C@@H](CO)N2	nt	nt	nt	nt	87*	-1
O=C(Cn1ncc2c([nH]c3ccccc32)c1=O)N1CCOCC1	-1	-1	39*	2	-2	5
O=C(NC(Cc1ccccc1)C(=O)O)/C(=C/c1ccccc1)NC(=O)c1ccco1 (centres undefined)	-7	0	63*	2	1	2
COc1ccc(NC(=O)Nc2ccc3c(c2)C(=O)N([C@H](C)CO)C[C@H](C)[C@@H](CN(C)Cc2ccc(C(F)(F)F)cc2)OCCCC[C@H](C)O3)cc1	-6	nt	nt	nt	-111	-17
Cc1ccc(S(=O)(=O)N2CCN(C(=O)N(C)C)CC2)cc1	nt	67*	-5	12	2	10
CC(C)CNC(=O)c1cccc(NC(=O)c2ccccc2-c2ccccc2C(=O)O)c1	5	nt	89*	-1	-8	2
C[C@H]1CN([C@@H](C)CO)C(=O)c2cc(C#Cc3ccccc3)cnc2O[C@@H]1CN(C)C(=O)CN(C)C	-23	nt	nt	nt	36	-4
CN1CCN(c2nc3c(c(=O)[nH]c(=O)n3C)n2Cc2ccccc2F)CC1	-4	-1	51*	14	nt	nt
O=S(=O)(c1ccc(F)cc1)N1CCCCN2[C@H](CO)[C@H](c3ccc(-c4ccccc4)cc3)[C@H]2C1	9	nt	nt	nt	-17	2
COc1ccc(CCNC(=O)CCn2c(=O)c3cccn3c3ccc(F)cc32)c(OC)c1OC	3	-1	118*	-4	-10	-3
CO[C@@H]1CN(C)C(=O)c2cc(NC(=O)C3CCC3)ccc2OC[C@@H](C)N(CC2CCCCC2)C[C@H]1C	8	nt	nt	nt	-22	5
CCCNC(=O)C[C@H]1CC[C@@H]2[C@@H](COc3ccc(NC(=O)c4ccccc4)cc3C(=O)N2C)O1	4	nt	nt	nt	-3	64*
COCC(=O)N(C)C[C@@H]1Oc2cc(C#CC(C)(C)O)ccc2S(=O)(=O)N([C@H](C)CO)C[C@@H]1C	4	nt	nt	nt	8	61*
O=C(c1cccc(C(=O)N2CCN(Cc3ccccc3)CC2)c1)N1CCN(Cc2ccccc2)CC1	-14	-1	-2	16	nt	nt
COc1ccc(/C=C/C(=O)OCC(=O)Nc2ccc(S(N)(=O)=O)cc2)cc1OC	nt	-1	45*	9	3	-1
CCCCCCCCCCCCCCCC[n+]1ccc(/C=N/O)cc1	nt	-1	2	1	88*	13
CCCNC(=O)[C@H]1[C@H](CO)[C@H]2Cn3c(ccc(-c4ccccc4F)c3=O)[C@@H]1N2CC1CC1	-2	nt	nt	nt	-8	-3
C[C@@H]1CN([C@H](C)CO)C(=O)c2cc(NS(=O)(=O)c3ccc(Cl)cc3)ccc2O[C@@H](C)CCCCO[C@H]1CN(C)Cc1ccc2c(c1)OCO2	-2	nt	nt	nt	52*!	0

Assay outcomes from PubChem BioAssay.
